Measurements from ChEMBL document CHEMBL1151874, “Design and synthesis of novel hybrid benzamide-peptide histone deacetylase inhibitors” (Bioorg Med Chem Lett, 2009).
Calls of active or inactive are those of the source. The calls are words filed in the database; no cut-off is given here. Non-standard residues stand in square brackets, D forms with d. Residues, ends and D or L forms follow the SMILES beside them. *: point of attachment. Asu = N[C@@H](CCCCCC(=O)O)C(=O)O; NH(2-NH2-phenyl) = Nc1ccccc1N*

Legend:
Histone deacetylase 1 = Histone deacetylase 1 (Homo sapiens, UniProt Q13547); assay: Inhibition of human recombinant HDAC1
Sequence of Histone deacetylase 1 (Q13547 whole entry): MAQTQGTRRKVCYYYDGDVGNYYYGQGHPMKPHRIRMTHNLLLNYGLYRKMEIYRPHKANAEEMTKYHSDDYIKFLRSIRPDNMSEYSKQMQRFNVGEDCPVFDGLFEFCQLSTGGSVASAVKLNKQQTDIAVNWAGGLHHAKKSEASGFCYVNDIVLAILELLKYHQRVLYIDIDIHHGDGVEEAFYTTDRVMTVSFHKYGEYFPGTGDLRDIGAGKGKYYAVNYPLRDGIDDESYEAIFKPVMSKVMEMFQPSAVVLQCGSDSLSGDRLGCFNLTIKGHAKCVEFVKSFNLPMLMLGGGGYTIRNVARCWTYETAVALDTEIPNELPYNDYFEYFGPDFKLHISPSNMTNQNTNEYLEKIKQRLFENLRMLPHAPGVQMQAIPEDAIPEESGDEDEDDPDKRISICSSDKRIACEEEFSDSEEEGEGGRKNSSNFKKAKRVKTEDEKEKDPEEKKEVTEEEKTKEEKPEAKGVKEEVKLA
How it was run: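 Enzyme source: recombinant human HDAC1. IC50 reported as mean of two experiments with standard error.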

Histone deacetylase 3 = Histone deacetylase 3 (Homo sapiens, UniProt O15379); assay: Inhibition of human recombinant HDAC3
Sequence of Histone deacetylase 3 (O15379 whole entry): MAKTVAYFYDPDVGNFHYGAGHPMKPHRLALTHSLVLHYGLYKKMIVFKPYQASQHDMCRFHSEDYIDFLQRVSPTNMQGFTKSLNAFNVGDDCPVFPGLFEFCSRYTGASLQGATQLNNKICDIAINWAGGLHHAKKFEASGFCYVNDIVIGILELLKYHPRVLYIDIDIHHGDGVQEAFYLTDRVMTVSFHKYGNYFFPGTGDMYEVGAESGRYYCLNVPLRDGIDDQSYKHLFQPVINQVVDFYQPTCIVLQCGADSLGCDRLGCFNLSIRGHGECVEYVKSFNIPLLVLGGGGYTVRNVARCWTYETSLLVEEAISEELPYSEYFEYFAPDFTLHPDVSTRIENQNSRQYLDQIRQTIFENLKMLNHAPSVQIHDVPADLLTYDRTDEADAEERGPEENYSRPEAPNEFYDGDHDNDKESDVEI
How it was run: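 Recombinant human HDAC1 or HDAC3 enzyme inhibition assay. IC50 values are means of two experiments, with standard error reported.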

[1] = target: Histone deacetylase (Homo sapiens) (UniProt Q13547+O15379+Q9UBN7+Q92769+Q9UQL6+Q8WUI4+Q9BY41+Q96DB2+P56524+Q9UKV0+Q969S8); assay: Inhibition of HDAC in human GM15850 cells assessed as effect on histone H3 acetylation at 20 uM after 48 hrs by Western blot analysis; type: cell-based
How it was run: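 Human lymphoblastoid line GM15850 exposed to compound at 20 µM for 48 h; endogenous histone H3 acetylation judged by western blot.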

Homo sapiens = species: Homo sapiens; assay: Selectivity ratio of IC50 for human recombinant HDAC1 to IC50 for human recombinant HDAC3
[2] = Inhibition of Eimeria tenella HDAC1 assessed as [3H]acetate release by scintillation counting

Compound	IC50 (Histone deacetylase 1) [µM]	IC50 (Histone deacetylase 3) [µM]	Activity [1]	Ratio IC50 (Homo sapiens)	IC50 [2] [µM]
Nc1ccccc1NC(=O)CCCCC[C@@H]1NC(=O)[C@H]2CCCN2C(=O)[C@H](Cc2ccccc2)NC(=O)[C@H](Cc2ccccc2)NC1=O	20.5	5.6			
Nc1ccccc1NC(=O)CCCCC[C@H](NC(=O)[C@H]1CCCN1C(=O)[C@@H](N)Cc1ccccc1)C(=O)N[C@@H](Cc1ccccc1)C(=O)O	84.2	27.2			
CCC(=O)CCCCC[C@@H]1NC(=O)[C@H]2CCCCN2C(=O)[C@H]([C@@H](C)CC)NC(=O)[C@H](Cc2cn(OC)c3ccccc23)NC1=O [APICIDIN]					0.004
N=C(N)NCCC[C@@H]1NC(=O)CNC(=O)[C@H](CCCCCC(=O)Nc2ccccc2N)NC(=O)CNC1=O (cyclo([Asu](NH(2-NH2-phenyl))GRG))			Active		

The next lines start with results.

IC50 (Histone deacetylase 1) [µM]	IC50 (Histone deacetylase 3) [µM]	Activity [1]	Ratio IC50 (Homo sapiens)	Compound	IC50 [2] [µM]
4.7	1.3	Active		N=C(N)NCCC[C@H](N)C(=O)NCC(=O)N[C@@H](CCCCCC(=O)Nc1ccccc1N)C(=O)Nc1ccccc1N	
9.2	2.2			Cc1ccc(C(=O)N[C@@H](CCCN=C(N)N)C(=O)NCCC(=O)Nc2ccccc2N)cc1	
7.3	3.4			Nc1ccccc1NC(=O)CCCCC[C@H](NC(=O)[C@@H]1CCCN1C(=O)[C@@H](N)Cc1ccccc1)C(=O)Nc1ccccc1N	
83.9	4.3	Active	19	Cc1ccc(C(=O)NCC(=O)NCCC(=O)Nc2ccccc2N)cc1	
